According to ChEMBL document CHEMBL5058577, “EUbOPEN Chemogenomics Library 2 (Multiplex)” (2022):

Test system: Fibroblast
Assay: Multiplex assay against human fibroblast
Assay type: toxicity, cell-based
Summary of the method: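 Per cents of healthy-nucleus cells form the tubulin, mitochondrial-mass and membrane-permeability phenotype values. Live cells were stained at seeding with Hoechst33342, BioTracker Green Microtubule Cytoskeleton Dye, MitoTracker Red and Annexin V Alexa Fluor 680. After compound addition they were imaged on a CQ1 microscope at 37°C and 5% CO2, and CellPathfinder machine-learning gating split them into Hoechst high-intensity objects or normal cells, normal cells into healthy, pyknosed or fragmented nuclei, and pyknosed cells into mitotic or apoptotic.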

[1] = 12 h, 1 µM, compound concentration 1 uM, replicate 1
[2] = 12 h, 1 µM, compound concentration 1 uM, replicate 2
[3] = 12 h, 10 µM, compound concentration 10 uM, replicate 1
[4] = 12 h, 10 µM, compound concentration 10 uM, replicate 2
[5] = 24 h, 1 µM, compound concentration 1 uM, replicate 1
[6] = 24 h, 1 µM, compound concentration 1 uM, replicate 2
[7] = 24 h, 10 µM, compound concentration 10 uM, replicate 1
[8] = 24 h, 10 µM, compound concentration 10 uM, replicate 2
[9] = 48 h, 1 µM, compound concentration 1 uM, replicate 1
[10] = 48 h, 1 µM, compound concentration 1 uM, replicate 2
[11] = 48 h, 10 µM, compound concentration 10 uM, replicate 1
[12] = 48 h, 10 µM, compound concentration 10 uM, replicate 2

Structure (SMILES): COCCn1c(C)c(C)s/c1=N\C(=O)C1C(C)(C)C1(C)C
- Population Apoptotic (%) [1]: 43%
- Population Fragmented Nuclei (%) [1]: 18%
- Population Healthy Nuclei (%) [1]: 69%
- Population Hoechst High Intensity Objects (%) [1]: 0%
- Population Membrane Permeable-Phenotype (%) [1]: 0%
- Population Mitochondria Different-Phenotype (%) [1]: 7%
- Population Mitotic Cells (%) [1]: 56%
- Population Normal (%) [1]: 99%
- Population Pyknosed Nuclei (%) [1]: 11%
- Population Tubulin-Different-Phenotype (%) [1]: 34%
- Total Cell Count [1]: 136
- Population Apoptotic (%) [2]: 40%
- Population Fragmented Nuclei (%) [2]: 22%
- Population Healthy Nuclei (%) [2]: 57%
- Population Hoechst High Intensity Objects (%) [2]: 4%
- Population Membrane Permeable-Phenotype (%) [2]: 1%
- Population Mitochondria Different-Phenotype (%) [2]: 5%
- Population Mitotic Cells (%) [2]: 60%
- Population Normal (%) [2]: 95%
- Population Pyknosed Nuclei (%) [2]: 19%
- Population Tubulin-Different-Phenotype (%) [2]: 32%
- Total Cell Count [2]: 133
- Population Apoptotic (%) [3]: 64%
- Population Fragmented Nuclei (%) [3]: 19%
- Population Healthy Nuclei (%) [3]: 59%
- Population Hoechst High Intensity Objects (%) [3]: 2%
- Population Membrane Permeable-Phenotype (%) [3]: 1%
- Population Mitochondria Different-Phenotype (%) [3]: 14%
- Population Mitotic Cells (%) [3]: 35%
- Population Normal (%) [3]: 97%
- Population Pyknosed Nuclei (%) [3]: 20%
- Population Tubulin-Different-Phenotype (%) [3]: 56%
- Total Cell Count [3]: 167
- Population Apoptotic (%) [4]: 37%
- Population Fragmented Nuclei (%) [4]: 38%
- Population Healthy Nuclei (%) [4]: 40%
- Population Hoechst High Intensity Objects (%) [4]: 6%
- Population Membrane Permeable-Phenotype (%) [4]: 13%
- Population Mitochondria Different-Phenotype (%) [4]: 8%
- Population Mitotic Cells (%) [4]: 62%
- Population Normal (%) [4]: 93%
- Population Pyknosed Nuclei (%) [4]: 21%
- Population Tubulin-Different-Phenotype (%) [4]: 64%
- Total Cell Count [4]: 120
- Population Apoptotic (%) [5]: 64%
- Population Fragmented Nuclei (%) [5]: 15%
- Population Healthy Nuclei (%) [5]: 72%
- Population Hoechst High Intensity Objects (%) [5]: 2%
- Population Membrane Permeable-Phenotype (%) [5]: 1%
- Population Mitochondria Different-Phenotype (%) [5]: 5%
- Population Mitotic Cells (%) [5]: 35%
- Population Normal (%) [5]: 97%
- Population Pyknosed Nuclei (%) [5]: 11%
- Population Tubulin-Different-Phenotype (%) [5]: 38%
- Total Cell Count [5]: 122
- Population Apoptotic (%) [6]: 54%
- Population Fragmented Nuclei (%) [6]: 28%
- Population Healthy Nuclei (%) [6]: 54%
- Population Hoechst High Intensity Objects (%) [6]: 3%
- Population Membrane Permeable-Phenotype (%) [6]: 5%
- Population Mitotic Cells (%) [6]: 45%
- Population Normal (%) [6]: 96%
- Population Pyknosed Nuclei (%) [6]: 17%
- Population Tubulin-Different-Phenotype (%) [6]: 37%
- Total Cell Count [6]: 132
- Population Apoptotic (%) [7]: 68%
- Population Fragmented Nuclei (%) [7]: 20%
- Population Healthy Nuclei (%) [7]: 59%
- Population Hoechst High Intensity Objects (%) [7]: 4%
- Population Membrane Permeable-Phenotype (%) [7]: 0%
- Population Mitochondria Different-Phenotype (%) [7]: 15%
- Population Mitotic Cells (%) [7]: 31%
- Population Normal (%) [7]: 95%
- Population Pyknosed Nuclei (%) [7]: 19%
- Population Tubulin-Different-Phenotype (%) [7]: 61%
- Total Cell Count [7]: 154
- Population Apoptotic (%) [8]: 33%
- Population Fragmented Nuclei (%) [8]: 40%
- Population Healthy Nuclei (%) [8]: 36%
- Population Hoechst High Intensity Objects (%) [8]: 3%
- Population Membrane Permeable-Phenotype (%) [8]: 11%
- Population Mitochondria Different-Phenotype (%) [8]: 19%
- Population Mitotic Cells (%) [8]: 66%
- Population Normal (%) [8]: 96%
- Population Pyknosed Nuclei (%) [8]: 23%
- Population Tubulin-Different-Phenotype (%) [8]: 66%
- Total Cell Count [8]: 120
- Population Apoptotic (%) [9]: 60%
- Population Fragmented Nuclei (%) [9]: 23%
- Population Healthy Nuclei (%) [9]: 63%
- Population Hoechst High Intensity Objects (%) [9]: 4%
- Population Membrane Permeable-Phenotype (%) [9]: 0%
- Population Mitochondria Different-Phenotype (%) [9]: 4%
- Population Mitotic Cells (%) [9]: 40%
- Population Normal (%) [9]: 95%
- Population Pyknosed Nuclei (%) [9]: 12%
- Population Tubulin-Different-Phenotype (%) [9]: 43%
- Total Cell Count [9]: 123
- Population Fragmented Nuclei (%) [10]: 31%
- Population Healthy Nuclei (%) [10]: 56%
- Population Hoechst High Intensity Objects (%) [10]: 7%
- Population Membrane Permeable-Phenotype (%) [10]: 2%
- Population Normal (%) [10]: 92%
- Population Pyknosed Nuclei (%) [10]: 11%
- Population Tubulin-Different-Phenotype (%) [10]: 45%
- Total Cell Count [10]: 140
- Population Apoptotic (%) [11]: 75%
- Population Fragmented Nuclei (%) [11]: 23%
- Population Healthy Nuclei (%) [11]: 56%
- Population Hoechst High Intensity Objects (%) [11]: 7%
- Population Membrane Permeable-Phenotype (%) [11]: 0%
- Population Mitochondria Different-Phenotype (%) [11]: 22%
- Population Mitotic Cells (%) [11]: 25%
- Population Normal (%) [11]: 92%
- Population Pyknosed Nuclei (%) [11]: 20%
- Population Tubulin-Different-Phenotype (%) [11]: 67%
- Total Cell Count [11]: 151
- Population Apoptotic (%) [12]: 58%
- Population Fragmented Nuclei (%) [12]: 49%
- Population Healthy Nuclei (%) [12]: 34%
- Population Hoechst High Intensity Objects (%) [12]: 8%
- Population Membrane Permeable-Phenotype (%) [12]: 14%
- Population Mitochondria Different-Phenotype (%) [12]: 11%
- Population Mitotic Cells (%) [12]: 41%
- Population Normal (%) [12]: 91%
- Population Pyknosed Nuclei (%) [12]: 16%
- Population Tubulin-Different-Phenotype (%) [12]: 65%
- Total Cell Count [12]: 111

Structure (SMILES): CN(C)C(=O)Cn1cc(-c2ccc(-c3nnc4ccccn34)cc2)cn1
- Population Apoptotic (%) [1]: 57%
- Population Fragmented Nuclei (%) [1]: 18%
- Population Healthy Nuclei (%) [1]: 60%
- Population Hoechst High Intensity Objects (%) [1]: 5%
- Population Membrane Permeable-Phenotype (%) [1]: 1%
- Population Mitochondria Different-Phenotype (%) [1]: 3%
- Population Mitotic Cells (%) [1]: 42%
- Population Normal (%) [1]: 94%
- Population Pyknosed Nuclei (%) [1]: 21%
- Population Tubulin-Different-Phenotype (%) [1]: 22%
- Total Cell Count [1]: 139
- Population Apoptotic (%) [2]: 55%
- Population Fragmented Nuclei (%) [2]: 20%
- Population Healthy Nuclei (%) [2]: 58%
- Population Membrane Permeable-Phenotype (%) [2]: 7%
- Population Mitochondria Different-Phenotype (%) [2]: 7%
- Population Mitotic Cells (%) [2]: 44%
- Population Pyknosed Nuclei (%) [2]: 20%
- Population Tubulin-Different-Phenotype (%) [2]: 42%
- Total Cell Count [2]: 152
- Population Apoptotic (%) [3]: 52%
- Population Fragmented Nuclei (%) [3]: 8%
- Population Healthy Nuclei (%) [3]: 63%
- Population Hoechst High Intensity Objects (%) [3]: 3%
- Population Membrane Permeable-Phenotype (%) [3]: 0%
- Population Mitochondria Different-Phenotype (%) [3]: 6%
- Population Mitotic Cells (%) [3]: 47%
- Population Normal (%) [3]: 96%
- Population Pyknosed Nuclei (%) [3]: 28%
- Population Tubulin-Different-Phenotype (%) [3]: 31%
- Total Cell Count [3]: 140
- Population Apoptotic (%) [4]: 39%
- Population Fragmented Nuclei (%) [4]: 31%
- Population Healthy Nuclei (%) [4]: 38%
- Population Hoechst High Intensity Objects (%) [4]: 8%
- Population Membrane Permeable-Phenotype (%) [4]: 15%
- Population Mitochondria Different-Phenotype (%) [4]: 18%
- Population Mitotic Cells (%) [4]: 60%
- Population Normal (%) [4]: 91%
- Population Pyknosed Nuclei (%) [4]: 29%
- Population Tubulin-Different-Phenotype (%) [4]: 70%
- Total Cell Count [4]: 123
- Population Apoptotic (%) [5]: 56%
- Population Fragmented Nuclei (%) [5]: 23%
- Population Healthy Nuclei (%) [5]: 60%
- Population Hoechst High Intensity Objects (%) [5]: 0%
- Population Membrane Permeable-Phenotype (%) [5]: 2%
- Population Mitochondria Different-Phenotype (%) [5]: 1%
- Population Mitotic Cells (%) [5]: 43%
- Population Normal (%) [5]: 99%
- Population Pyknosed Nuclei (%) [5]: 16%
- Population Tubulin-Different-Phenotype (%) [5]: 25%
- Total Cell Count [5]: 144
- Population Apoptotic (%) [6]: 54%
- Population Hoechst High Intensity Objects (%) [6]: 4%
- Population Membrane Permeable-Phenotype (%) [6]: 4%
- Population Mitochondria Different-Phenotype (%) [6]: 3%
- Population Mitotic Cells (%) [6]: 45%
- Population Normal (%) [6]: 95%
- Population Tubulin-Different-Phenotype (%) [6]: 41%
- Total Cell Count [6]: 142
- Population Apoptotic (%) [7]: 65%
- Population Fragmented Nuclei (%) [7]: 10%
- Population Healthy Nuclei (%) [7]: 65%
- Population Hoechst High Intensity Objects (%) [7]: 5%
- Population Membrane Permeable-Phenotype (%) [7]: 2%
- Population Mitochondria Different-Phenotype (%) [7]: 5%
- Population Mitotic Cells (%) [7]: 34%
- Population Normal (%) [7]: 94%
- Population Pyknosed Nuclei (%) [7]: 24%
- Population Tubulin-Different-Phenotype (%) [7]: 25%
- Total Cell Count [7]: 140
- Population Apoptotic (%) [8]: 26%
- Population Fragmented Nuclei (%) [8]: 36%
- Population Healthy Nuclei (%) [8]: 40%
- Population Hoechst High Intensity Objects (%) [8]: 9%
- Population Membrane Permeable-Phenotype (%) [8]: 10%
- Population Mitochondria Different-Phenotype (%) [8]: 6%
- Population Mitotic Cells (%) [8]: 73%
- Population Normal (%) [8]: 90%
- Population Pyknosed Nuclei (%) [8]: 22%
- Population Tubulin-Different-Phenotype (%) [8]: 71%
- Total Cell Count [8]: 126
- Population Apoptotic (%) [9]: 58%
- Population Fragmented Nuclei (%) [9]: 22%
- Population Healthy Nuclei (%) [9]: 61%
- Population Hoechst High Intensity Objects (%) [9]: 1%
- Population Membrane Permeable-Phenotype (%) [9]: 4%
- Population Mitochondria Different-Phenotype (%) [9]: 4%
- Population Mitotic Cells (%) [9]: 41%
- Population Normal (%) [9]: 98%
- Population Pyknosed Nuclei (%) [9]: 16%
- Population Tubulin-Different-Phenotype (%) [9]: 29%
- Total Cell Count [9]: 151
- Population Apoptotic (%) [10]: 42%
- Population Fragmented Nuclei (%) [10]: 28%
- Population Healthy Nuclei (%) [10]: 52%
- Population Hoechst High Intensity Objects (%) [10]: 5%
- Population Membrane Permeable-Phenotype (%) [10]: 6%
- Population Mitochondria Different-Phenotype (%) [10]: 2%
- Population Mitotic Cells (%) [10]: 57%
- Population Normal (%) [10]: 94%
- Population Pyknosed Nuclei (%) [10]: 18%
- Population Tubulin-Different-Phenotype (%) [10]: 46%
- Total Cell Count [10]: 147
- Population Apoptotic (%) [11]: 52%
- Population Fragmented Nuclei (%) [11]: 16%
- Population Healthy Nuclei (%) [11]: 66%
- Population Hoechst High Intensity Objects (%) [11]: 2%
- Population Membrane Permeable-Phenotype (%) [11]: 0%
- Population Mitochondria Different-Phenotype (%) [11]: 2%
- Population Mitotic Cells (%) [11]: 47%
- Population Normal (%) [11]: 97%
- Population Pyknosed Nuclei (%) [11]: 17%
- Population Tubulin-Different-Phenotype (%) [11]: 38%
- Total Cell Count [11]: 137
- Population Apoptotic (%) [12]: 60%
- Population Fragmented Nuclei (%) [12]: 44%
- Population Healthy Nuclei (%) [12]: 47%
- Population Hoechst High Intensity Objects (%) [12]: 3%
- Population Membrane Permeable-Phenotype (%) [12]: 18%
- Population Mitochondria Different-Phenotype (%) [12]: 8%
- Population Mitotic Cells (%) [12]: 40%
- Population Normal (%) [12]: 96%
- Population Pyknosed Nuclei (%) [12]: 7%
- Population Tubulin-Different-Phenotype (%) [12]: 73%
- Total Cell Count [12]: 131
